Here are results for 96 compounds from PubChem BioAssay AID624268 (The Scripps Research Institute Molecular Screening Center, 2012).

Hit rate of the full screen: of about 360,000 compounds, about 1,500 (0.42%) were called active. The sample as a whole holds a higher share of actives than the screen did. Values without a mark were called inactive.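 Rule for the calls: active = inhibition above a per-plate cutoff of the control wells' mean inhibition plus 3 SD (cut at about 5.5% in these data); inactive = the rest.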

This experiment concerns methionyl-tRNA synthetase (Trypanosoma brucei brucei). Briefly: T. brucei MetRS inhibitors, primary screen, biochemical, luminescence (AID 624268).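 Note: 0% = DMSO wells median and 100% = median of wells with control inhibitor compound.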 The settings on record: purified T. brucei MetRS, ATP depletion, Kinase-Glo luminescence; at 11.9 µM; stronger effect = higher value. In short, it runs like this:
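Material: parasite MetRS enzyme / Replication: singlicate, one well per compound / Signal: luminescence of leftover ATP / Schedule: 2 h aminoacylation at 25 °C after 15 min preincubation / Medium: HEPES-MgCl2-KCl buffer plus DTT, spermine, BSA, pyrophosphatase / Doses: 11.9 µM single point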
Background: Kinase-Glo measures the ATP left after a reaction by luminescence.
As for `CC1(C(=O)NS(=O)(=O)c2cccc(F)c2)CCN1C(=O)c1cccc2ccccc12` (stereo unspecified), the inhibition was -0.25%.

Turning to `COc1ccccc1CCC(=O)OCC(=O)N1CCN(S(=O)(=O)c2ccc(C)cc2C)CC1`, the inhibition was -0.39%.

As for `O=S(=O)(NCc1ccc(Cl)cc1Cl)c1cccs1`, the inhibition is 18.5% (active).

Consider `Cc1c(NC(=O)CCC2CCCCC2)cc(C(=O)N2CCOCC2)cc1[N+](=O)[O-]`, for which the inhibition is -2.05%.

Consider `Cc1ccc(N(C(=O)C(F)(F)F)C(C(=O)NC2CCCCC2)c2ccncc2)cc1C` (stereo unspecified), for which the inhibition is -0.39%.

`Nc1cc(N)nc(SCc2cccc(F)c2)n1`: the inhibition is -0.35%.

As to `Cc1cccc(N2CCN(C(c3ccc(N(C)C)cc3)c3nnnn3C(C)(C)C)CC2)c1C` (stereo unspecified), the inhibition is -1.18%.

Consider `CN(C(=O)CSc1nnc(-c2ccc3c(c2)OCO3)o1)C1CCS(=O)(=O)C1` (stereo unspecified), for which the inhibition was -0.28%.

Regarding `Cc1ccc(O)c(CNc2nc3ccccc3[nH]2)c1`, the inhibition was 72.6% (active).

For `CCOc1ccc(NC(=O)CSc2nc3c(c(=O)n2-c2ccccc2OC)SCC3)cc1`, the inhibition is -0.23%.

Consider `CC(Oc1ccccc1F)C(=O)NN` (stereo unspecified), for which the inhibition is -0.07%.

Regarding `CCNS(=O)(=O)c1ccc(NC(=O)c2cncc(Br)c2)cc1`, the inhibition is -0.64%.

`NC1=NC(=O)S/C1=C\c1ccc(O)cc1`: the inhibition is 22.9% (active).

For the compound `O=C(NCCc1ccc(C(F)(F)F)cc1)c1ccc2c(c1)OCO2`, the inhibition is -0.15%.

For the compound `Cc1csc(=O)n1CCC(=O)OCC(=O)NNC(=O)c1ccc(Br)cc1`, the inhibition is -0.33%.

For `CCOc1ccc(NC(=O)N2CC=C(n3c(=O)[nH]c4ccccc43)CC2)cc1`, the inhibition was -0.02%.

For `CC1(c2cccc([N+](=O)[O-])c2)CC(C)(C)N(C(=O)c2ccccc2)c2ccccc21` (stereo unspecified), the inhibition was 0.07%.

On to `CCOc1ccc(C(C(=O)NC2CCCC2)N(C(=O)c2snc(C(N)=O)c2N)C2CCCC2)cc1` (stereo unspecified), for which the inhibition is -0.03%.

Consider `CCc1cccc(CC)c1NC(=O)COc1ccccc1C(=O)c1cc(C#N)c(=O)n(C2CCCCC2)c1`, for which the inhibition is 0.13%.

As for `CCc1ccc(S(=O)(=O)NCC(O)COc2ccc(OC)cc2)cc1` (stereo unspecified), the inhibition is -0.05%.

On to `O=C(NCCOc1ccccc1F)Nc1ccc(Br)cc1`, for which the inhibition is 2.66%.

In the case of `O=C1c2ccccc2[C@@H]2C[C@@H](O)[C@H](Nc3ccccc3Cl)CCN12`, the inhibition was -0.62%.

Take `CCOC(=O)CSc1nc2ccc(C)cc2n2cnnc12`: the inhibition is -0.42%.

Turning to `CCOC(=O)CN(C(=O)CN1CCOCC1)c1ccc(Br)cc1`, the inhibition is -1.11%.

Take `Cn1c(CCCOc2ccc(Cl)cc2Cl)n[nH]c1=S`: the inhibition is 7.11% (active).

As to `O=S(=O)(c1ccc(Cl)cc1)c1nc(-c2ccccc2F)oc1NCCN1CCOCC1`, the inhibition was -0.33%.

As for `NS(=O)(=O)c1ccc(CCNC(=O)NC2CCCCC2)cc1`, the inhibition is -1.44%.

On to `COc1ccccc1-n1c(SCC(=O)Nc2ccc(Cl)cc2)nc(O)c(Cc2ccccc2)c1=O`, for which the inhibition is 55.1% (active).

For the compound `CCOc1ccc(S(=O)(=O)N2CCCCCC2)c2ccccc12`, the inhibition is -0.75%.

For the compound `Oc1[nH]c2ccc(Br)cc2c1N=Nc1nn[nH]n1`, the inhibition was 5.61% (active).

With `CCOC(=O)c1ccc2[nH]c(C)c(CN3CCN(C)CC3)c(=O)c2c1`, the inhibition is -0.39%.

Turning to `CSc1ccc(S(=O)(=O)NCc2ccc(Cl)cc2)cc1`, the inhibition is -1.21%.

In the case of `COCCn1c(SC(C)C(=O)NC2CC2)nnc1-c1cccc(C)c1` (stereo unspecified), the inhibition was -0.37%.

Take `O=C(CCC1CCCCC1)Nc1cc(C(F)(F)F)ccc1N1CCOCC1`: the inhibition was 0.04%.

As to `CCCCN1C[C@H](c2ccc(Br)cc2)[C@@H](CC(=O)Nc2ccc(Br)cc2)C1=O`, the inhibition is 38.6% (active).

Turning to `CC(C)(C)c1ccc(S(=O)(=O)NC(=O)C2(C)CCN2C(=O)CC2CC2)cc1` (stereo unspecified), the inhibition was -0.1%.

For `CCCNC(=O)C1(C)CCN(C(=O)c2ccc(F)cc2Cl)C1` (stereo unspecified), the inhibition was -0.42%.

`O=C(Cc1ccc(S(=O)(=O)N2CCOCC2)s1)NCCOc1ccccc1F`: the inhibition was -0.22%.

For `O=C(CSCc1ccc([N+](=O)[O-])cc1)NCCSCc1ccccc1`, the inhibition is -0.21%.

As to `Clc1ccc(-c2cc(-c3ccccn3)on2)c(Cl)c1`, the inhibition is 0.55%.

`Cc1ccc(S(=O)(=O)N(C)C)cc1NC(=O)c1ccc(-n2cncn2)c([N+](=O)[O-])c1`: the inhibition was 41% (active).

Consider `CCCCCCCC[n+]1cccc(C(=O)N2c3c(nc(N)[nH]c3=O)NC(C)C2C)c1` (stereo unspecified), for which the inhibition is 14.2% (active).

Take `OCCC1CN(Cc2cccn2-c2nccs2)CCN1CCc1ccccc1` (stereo unspecified): the inhibition is -0.69%.

As for `O=C(CN1CCC(NC(=O)Nc2ccccc2)CC1)Nc1cccc([N+](=O)[O-])c1`, the inhibition is 0.83%.

For `CN1CCCN(C(=O)C2CCCCC2)CC1`, the inhibition is -0.59%.

Regarding `Cc1oc(CC(C)C)c(CN2CCCC2)c1C(=O)O`, the inhibition was -0.29%.

Regarding `Nc1ccccc1Sc1cc(Cl)nnc1Cl`, the inhibition was 1.75%.

`Cc1cc(C(=O)NNC(=O)c2cccc(S(=O)(=O)N3CCOCC3)c2)c2ccccc2n1`: the inhibition was -0.24%.

Take `CCCCn1c(-c2cccc(C)c2)nc2cc3[nH]c(=O)c(C(C)C)nc3cc21`: the inhibition is -0.06%.

In the case of `COc1ccc2[nH]c3nc(SCC(=O)NC4CC4)nnc3c2c1`, the inhibition is 0.12%.

On to `Cc1ccc(C)c2[nH]c(=O)c(CCNC(=O)CC(C)C)cc12`, for which the inhibition was 0.44%.

For `O=C(O)C1CCN(c2ccc([N+](=O)[O-])cc2[N+](=O)[O-])CC1`, the inhibition was 0.21%.

As to `COc1ccc(CCNC(=O)CCc2ccccc2O)cc1OC`, the inhibition is -0.3%.

As for `COc1cccc(NC(=O)CN(C)C(=O)c2cc(C3CC3)nn2-c2ccccc2)c1`, the inhibition was -0.11%.

`O=C(COC(=O)c1ccc(F)cc1F)Nc1ncccn1`: the inhibition is 0.09%.

Regarding `Cc1ccc(S(=O)(=O)c2c[nH]c3ccc(C)cc3c2=O)cc1`, the inhibition was 8.92% (active).

On to `O=C(c1ccc(N2CCCC2=O)cc1)N1CCN(c2ccc(C(F)(F)F)cc2[N+](=O)[O-])CC1`, for which the inhibition was -0.05%.

Take `COc1ccc(NC(=O)C(NC(C)=O)C(=O)NCc2ccccc2Cl)cc1` (stereo unspecified): the inhibition is 7.6% (active).

Turning to `COc1ccc(NC(=O)CN(C)C(=O)c2n[nH]c3ccccc23)cc1`, the inhibition was -0.44%.

Regarding `O=C(CSc1nnc(-c2c[nH]c3ccccc23)n1-c1ccc(F)cc1)NCc1ccco1`, the inhibition is 3.05%.

Consider `CCOc1cc(NC(=S)NCCCN(C)C)c(OCC)cc1NC(=O)C1CC1`, for which the inhibition was -0.32%.

As for `COc1ccc(C2CC(c3ccc(Cl)cc3Cl)Nc3nc(N)nn32)cc1OC` (stereo unspecified), the inhibition is 9.33% (active).

In the case of `O=C(CC(=O)Nc1ccc(Cl)c(Cl)c1)N/N=C/c1ccc(O)cc1`, the inhibition was 10.6% (active).

As for `CCCCCn1nnnc1-c1nc2cc3ccccc3cc2[nH]c1=O`, the inhibition is 34.6% (active).

As for `O=C(CSc1nc2ccccc2[nH]1)N/N=C/C=C\c1ccccc1[N+](=O)[O-]`, the inhibition was 9.68% (active).

In the case of `O=S(=O)(c1ccc(Br)cc1)N1CCC(c2nc3ccccc3[nH]2)CC1`, the inhibition was 7.1% (active).

As to `OC(c1ccc(Cl)c(F)c1)c1ncc(-c2ccccc2Cl)[nH]1` (stereo unspecified), the inhibition is 0.44%.

Consider `COc1ccccc1NS(=O)(=O)N(C)C`, for which the inhibition was -0.33%.

For `CCN(CC)S(=O)(=O)c1ccc2nc(COC(=O)c3n[nH]c4ccccc34)[nH]c2c1`, the inhibition was -0.9%.

`Cn1c(N)c(C(=O)COC(=O)c2cccc(S(=O)(=O)N3CCOCC3)c2)c(=O)n(C)c1=O`: the inhibition is 0.03%.

On to `O=C(CC(O)(C(F)(F)F)C(F)(F)F)Nc1ccc(Cl)c(Cl)c1`, for which the inhibition was 1.83%.

Turning to `COc1ccc(NC(=O)N2CCCC2C(=O)NCc2ccccc2Cl)cc1` (stereo unspecified), the inhibition was -0.13%.

Consider `O=C(Nc1ccc(Cl)cc1)N1CCc2[nH]c3ccccc3c2C1`, for which the inhibition was 64.1% (active).

`O=C(Nc1ccccc1Cl)/C(Cl)=C(\Cl)S(=O)c1ccccc1` (stereo unspecified): the inhibition was -0.49%.

With `O=S(=O)(c1ccccc1)c1nc(-c2ccccc2)oc1NCCCN1CCOCC1`, the inhibition was 0.27%.

In the case of `O=c1c2ccccc2nc2n1C(CSCc1cccc(C(F)(F)F)c1)CS2` (stereo unspecified), the inhibition was -1%.

`CCOC(=O)c1sc(NC(=O)CSc2nc(O)c(Cc3ccccc3)c(=O)[nH]2)nc1C`: the inhibition is -1.03%.

As for `O=C(O)c1ccc(NS(=O)(=O)c2ccc3c(c2)C(=O)c2cc(S(=O)(=O)Nc4ccc(C(=O)O)cc4)ccc2-3)cc1`, the inhibition was 5.69% (active).

As for `CCOC(=O)CC1=CC(=O)Nc2ccccc2N1`, the inhibition was -0.37%.

With `Cc1cc(O)c(NC(=O)c2ccc(C)c([N+](=O)[O-])c2)cc1C`, the inhibition is -1.17%.

As to `Cc1cccc(C)c1N1C(=O)CN(Cc2ccccc2)C1=S`, the inhibition is -1%.

On to `O=C(CSc1nc(-c2ccccc2)cs1)Nc1cccc([N+](=O)[O-])c1`, for which the inhibition was -0.12%.

Consider `CC(CCN1CCN=C1N(C)C)c1ccccc1` (stereo unspecified), for which the inhibition was -0.2%.

As to `Cc1cccc(-c2cnc(C(O)c3cc(C)cc(C)c3)[nH]2)c1` (stereo unspecified), the inhibition was -0.08%.

Turning to `CC(C)(C)n1cnnc1Sc1ccc([N+](=O)[O-])cn1`, the inhibition was -0.07%.

In the case of `CCO[C@@H]1OC(C(=O)NCc2nc3ccccc3[nH]2)=C[C@H](C2CCCCC2)[C@H]1CCCO`, the inhibition was 15.3% (active).

For `CCN1CCN(c2ccc([N+](=O)[O-])cc2C(=O)c2ccc(Cl)cc2)CC1`, the inhibition is -0.26%.

For the compound `CCCS(=O)(=O)NC(=O)C1(C)CCCN(C(=O)c2ccnc(Cl)c2)C1` (stereo unspecified), the inhibition was -0.05%.

For the compound `CC1(C(=O)NS(=O)(=O)c2cccc(OC(F)F)c2)CCN1C(=O)C1CC1` (stereo unspecified), the inhibition is -0.2%.

For `Cc1c(NC(=O)Nc2cccc([N+](=O)[O-])c2)c(=O)n(-c2ccccc2)n1C`, the inhibition was -0.43%.

On to `O=C(CCCOc1ccc(Cl)cc1Cl)NNC(=O)C1CCC1`, for which the inhibition is 1.44%.

As for `COc1ccc(CCNC(=O)C2CC3Cn4c(nc5cc(C)c(C)cc54)C3N2C)cc1` (stereo unspecified), the inhibition was 0.64%.

With `O=C1CSc2ccc(C(=O)NCc3ccccn3)cc2N1`, the inhibition was -0.41%.

Regarding `C[C@@H]1CN([C@H](C)CO)C(=O)CCCn2cc(nn2)CO[C@H]1CN(C)S(C)(=O)=O`, the inhibition is -1.67%.

Consider `Cc1ccc(NCc2n[nH]c(=S)n2-c2ccccc2)cc1Cl`, for which the inhibition is -0.41%.

On to `CCN1CCCC1CNc1ncnc2c1[nH]c1ccc(F)cc12` (stereo unspecified), for which the inhibition was 30.4% (active).

Usually inhibition stands for the drop in the measured response relative to a control, in per cent.
